Results published in ChEMBL document CHEMBL1124136, “The acylating potential of gamma-lactam antibacterials: base hydrolysis of bicyclic pyrazolidinones” (J Med Chem, 1988).
In brackets after ≈: the same amount, converted by molar mass.

How the values were obtained:
[1] = test system: Streptococcus pyogenes; assay: Minimum inhibitory concentration (MIC), tested against Streptococcus pyogenes C203.; format: functional
[2] = Rate constant for hydrolysis at pH 9; format: ADME; settings: buffer
Procedure, shortened: (§1)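 Constant-pH hydrolysis (pH 9 or 11) was run on a pH-stat with NaOH addition, and loss of lactam (3.6×10^-4 to 1×10^-3 M) was followed by HPLC. Ionic strength was 0.5 with KCl. A pseudo-first-order rate constant was obtained from the disappearance time course.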

[3] = test system: Klebsiella pneumoniae; assay: Minimum inhibitory concentration (MIC), tested against Klebsiella pneumoniae X68; format: functional
[4] = test system: Providencia rettgeri; assay: Minimum inhibitory concentration (MIC), tested against Providencia rettgeri C24; format: functional
[5] = Rate constant for hydrolysis at pH 10; format: ADME; settings: buffer
Procedure, shortened: (§2)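 Pseudo-first-order loss of parent lactam followed by HPLC at 35 °C. Lactam was 3.6×10^-4 to 1×10^-3 M in aqueous KCl at ionic strength 0.5, with pH held by NaOH on a pH-stat. Values were measured at pH 10 directly, or at pH 9 (×10) or pH 11 (÷10), taking k_obsd as proportional to [OH−].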

[6] = Rate constant for hydrolysis at pH 11; format: ADME; settings: buffer; procedure, shortened: as §1
[7] = Pseudo-first-order Rate constant for hydrolysis at pH 10; format: ADME; settings: buffer; procedure, shortened: as §2

Structure (SMILES)	MIC [1] [µg/mL]	k [2] [h⁻¹]	MIC [3] [µg/mL]	MIC [4] [µg/mL]	k [5] [h⁻¹]	k [6] [h⁻¹]	k [7] [h⁻¹]
CO/N=C(\C(=O)NC1CN2CC(S(C)(=O)=O)=C(C(=O)O)N2C1=O)c1csc(N)n1 (stereo unspecified)	0.25 (≈ 0.562 µM)	14.8	0.25 (≈ 0.562 µM)	0.06 (≈ 0.135 µM)	–	–	–
CO/N=C(\C(=O)NC1CN2CC(C(=O)OC)=C(C(=O)O)N2C1=O)c1csc(N)n1 (stereo unspecified)	4 (≈ 9.43 µM)	4.74	8 (≈ 18.9 µM)	1 (≈ 2.36 µM)	–	–	–
CO/N=C(\C(=O)NC1CN2N(C1=O)C(C(=O)O)=C(C(=O)OC)C2(C)C)c1csc(N)n1 (stereo unspecified)	64 (≈ 141 µM)	–	> 128	> 128	0.769	–	–
CO/N=C(\C(=O)NC1CN2N(C1=O)C(C(=O)O)=C(C(=O)O)C2(C)C)c1csc(N)n1 (stereo unspecified)	> 128	–	> 128	> 128	–	0.0111	–
CO/N=C(\C(=O)NC1CN2CC(C#N)=C(C(=O)O)N2C1=O)c1csc(N)n1 (stereo unspecified)	0.5 (≈ 1.28 µM)	17.3	0.5 (≈ 1.28 µM)	0.25 (≈ 0.639 µM)	–	–	–
C[C@H]1[C@H](NC(=O)/C(=N\OC(C)(C)C(=O)O)c2csc(N)n2)C(=O)N1S(=O)(=O)O [AZTREONAM]	–	–	–	–	–	–	0.4
CC(C)(O/N=C(\C(=O)N[C@@H]1C(=O)N2C(C(=O)[O-])=C(C[n+]3ccccc3)CS[C@H]12)c1csc(N)n1)C(=O)O [CEFTAZIDIME]	–	–	–	–	–	–	1.3

Continued, values first:

MIC [1] [µg/mL]	k [2] [h⁻¹]	MIC [3] [µg/mL]	MIC [4] [µg/mL]	k [5] [h⁻¹]	k [6] [h⁻¹]	k [7] [h⁻¹]	Structure (SMILES)
8 (≈ 19.5 µM)	–	64 (≈ 156 µM)	8 (≈ 19.5 µM)	0.324	–	–	CO/N=C(\C(=O)NC1CN2CC(C(=O)O)=C(C(=O)O)N2C1=O)c1csc(N)n1 (stereo unspecified)
> 128	–	> 128	> 128	0.146	–	–	CO/N=C(\C(=O)NC1CN2CC(c3ccccc3)=C(C(=O)O)N2C1=O)c1csc(N)n1 (stereo unspecified)
1 (≈ 2.06 µM)	2.33	32 (≈ 65.9 µM)	8 (≈ 16.5 µM)	–	–	–	CO/N=C(\C(=O)NC1CN2CC(C(=O)Nc3ccccc3)=C(C(=O)O)N2C1=O)c1csc(N)n1 (stereo unspecified)
> 128	–	> 128	> 128	0.19	–	–	CO/N=C(\C(=O)NC1CN2CC(c3cccs3)=C(C(=O)O)N2C1=O)c1csc(N)n1 (stereo unspecified)
0.5 (≈ 1.22 µM)	7.24	2 (≈ 4.9 µM)	0.25 (≈ 0.612 µM)	–	–	–	CO/N=C(\C(=O)NC1CN2CC(C(C)=O)=C(C(=O)O)N2C1=O)c1csc(N)n1 (stereo unspecified)
–	–	–	–	–	–	0.944	N[C@@H](C(=O)N[C@@H]1C(=O)N2C(C(=O)O)=C(Cl)CS[C@H]12)c1ccccc1.O [CEFACLOR]
–	–	–	–	–	–	0.0685	CC1=C(C(=O)O)N2C(=O)[C@@H](NC(=O)[C@H](N)c3ccccc3)[C@H]2SC1 [CEPHALEXIN ANHYDROUS]
–	–	–	–	–	–	0.317	CC(=O)OCC1=C(C(=O)O)N2C(=O)[C@@H](NC(=O)Cc3cccs3)[C@H]2SC1 [CEPHALOTHIN]
–	–	–	–	–	–	0.248	CC1(C)S[C@@H]2[C@H](NC(=O)COc3ccccc3)C(=O)N2[C@H]1C(=O)O [PENICILLIN V]
